Data taken from ChEMBL document CHEMBL4513216, “Probing the Open Global Health Chemical Diversity Library for Multistage-Active Starting Points for Next-Generation Antimalarials” (ACS Infect Dis, 2020).

Test: Toxicity liver stage against HepG2, at 10uM
Assay type: cell-based
Design: test concentration 10 uM, cell line HepG2-A16-CD81EGFP
Conditions: human, HepG2-A16-CD81EGFP cells; read-out: INHIBITION
Method in brief: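 Uninfected HepG2-A16-CD81EGFP cells, 3 × 10^3 per well, 1536-well, plated on prespotted compound at 10 μM final, parasite-free screening media added to match infected plates; puromycin 10 μM positive, DMSO 0.5% negative; run in parallel with 48 h PbLuc assay at 37 °C, 5% CO2; viability by CellTiter-Glo luminescence, normalized to controls.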

Row | SMILES | cytotoxicity at 10 µM
1 | COC(=O)CC1CCN(C(=O)c2ccc(C)cc2)CC1 | 4.99%
2 | Cc1noc([C@H]2COC[C@H]3CN(C(=O)Cc4ccc(F)cc4)C[C@H]32)n1 | -21.1%
3 | CCCN1C(=O)c2ccccc2C1OC (stereo unspecified) | -10.1%
4 | CC(C)C(NC(=O)C1CCCC1)c1cc(O)nc(-c2cccnc2)n1 (stereo unspecified) | 9.82%
5 | CS(=O)(=O)N1CCC(c2cnc(-c3cn[nH]c3)cn2)CC1 | 3.64%
6 | COc1ccc2c(c1)CC(C1CCOCC1)N(C(=O)c1ccnn1C)C2 (stereo unspecified) | -0.516%
7 | CN(C)CCN(CC1CCCO1)C(=O)Cc1cn2ccccc2n1 (stereo unspecified) | -2.96%
8 | Cc1ccc(C(O)CN(C)Cc2cnn(C)c2)cc1C (stereo unspecified) | -5.37%
9 | O=C(NCc1ccon1)Nc1cc(F)ccc1N1CCCCC1 | 12.7%
10 | CS(=O)(=O)NC1CC(=O)N(c2ccccc2Cl)C1 (stereo unspecified) | -0.585%
11 | N#Cc1ccc(F)c(CN2CCCC2Cn2cncn2)c1 (stereo unspecified) | 8.21%
12 | OCCN1CCC(CNCCOCC(F)(F)F)CC1 | -0.903%
13 | CNC(=O)NC(=O)C(C)N1CCN(C2CCCC2)CC1 (stereo unspecified) | -14%
14 | CC(C)c1ccc(O)c(C(=O)NCc2nncn2C)c1 | -3%
15 | C=C(C)CN(CC)C(=O)Nc1ccccc1CN(C)C(C)=O | -9.6%
16 | Cc1cccc(C(=O)NC(C(=O)NCc2ccc(O)nc2)C(C)C)c1 (stereo unspecified) | -7.81%
17 | Cc1noc(C)c1CNC(=O)NCCOc1ccc(F)cc1F | 0.409%
18 | Cc1cc(NCC(=O)N(C)C(C)c2cccs2)c(C(N)=O)cc1F (stereo unspecified) | -0.99%
19 | COCCn1cc(NC(=O)NC(C)CCc2ccccc2)ccc1=O (stereo unspecified) | 3.4%
20 | CC(C)(C)Cc1noc2ncc(C(=O)N3CCC3)cc12 | 7.28%
21 | Cc1cc(F)c(S(=O)(=O)NCc2ccnc(N(C)C)n2)cc1F | -156%
22 | CN(Cc1nnc(C2CC2)n1C)S(=O)(=O)Cc1ccccc1F | 16.8%
23 | Cc1ccc(C(=O)N2CC(C(N)=O)O[C@H](C)C2)c(C)c1 (stereo partly specified) | -0.29%

Row | SMILES | cytotoxicity at 10 µM
24 | Cc1cc(F)ccc1N1CCCC(NC(=O)CCc2ccncc2)C1 (stereo unspecified) | 8.72%
25 | COC(=O)[C@H]1CCCCN1C(=O)c1cccc(-n2cccn2)c1 | -8.29%
26 | COc1ccc2c(c1)OCC(Cc1cnccc1N)C2 (stereo unspecified) | 4.28%
27 | O=C(CCN1CCCC1c1ccccn1)N1CCc2ccccc2C1 (stereo unspecified) | 2.87%
28 | CCCN1CC2(CCN(c3ncc(F)cn3)CC2)CC1C(=O)O (stereo unspecified) | -1.71%
29 | CCOCCNC(=O)c1cc(COc2cncc(Cl)c2)on1 | 7.62%
30 | CC(C)N(C)S(=O)(=O)c1ccc2c(c1)CCN(C(=O)c1cnccn1)C2 | -6.17%
31 | c1[nH]c(CC2CCCC2)nc1CN1CCCC2(CCOC2)C1 (stereo unspecified) | -9.12%
32 | CC(C)Cc1cc(CNC(=O)C2CCCN(C(=O)N(C)C)C2)no1 (stereo unspecified) | 2.31%
33 | O=C(c1ccc2cccc(F)c2n1)N1CCN(CCn2cccc2)CC1 | 13.5%
34 | Cc1cnccc1-n1nc(C(C)C)nc1CS(C)(=O)=O | 0.999%
35 | COc1ccc(CN2CCC(O)(CN3CCCCC3)C2)c(C)c1 (stereo unspecified) | 7.5%
36 | CC1CCN(Cc2cnc(S(=O)(=O)CC3CC3)n2CC2CCCO2)CC1 (stereo unspecified) | 6.17%
37 | Cc1ncc2c(n1)CN(Cc1nc(-c3cccs3)no1)CC2 | -9.8%
38 | Cc1ccc(NC2CCN(C(=O)c3ccoc3C)CC2)nn1 | -12.7%
39 | CC(=O)N1CCN(C(=O)CCCc2nnc(-c3ccccc3)o2)CC1 | -12.5%
40 | Cc1ccc(-c2nc(CN3CCc4cnc(C)nc4C3)no2)cc1 | -5.12%
41 | Cc1csc(N2CCN(C(=O)Cc3cccs3)CC2)n1 | -23.3%
42 | Cc1ccccc1OCCC(=O)NC(C)c1nnc2n1CCCCC2 (stereo unspecified) | -12.3%
43 | Cc1nn(C)c(C)c1NC(=O)CN1CCCC1c1c(C)nn(C)c1C (stereo unspecified) | -6.44%
44 | NC1CCN(C(=O)c2c(F)cccc2Br)CC1 | 11.4%
45 | O=c1[nH]c2cn(-c3cccc(F)c3)c(=O)n2n1Cc1ccc(Cl)cc1 | 8.53%
46 | Cn1[nH]c(C2CCCN(C(=O)CO)C2)cc1=O (stereo unspecified) | 2.01%
